The values below come from ChEMBL document CHEMBL3120069, “Chemical genetics-based discovery of indole derivatives as HCV NS5B polymerase inhibitors” (Eur J Med Chem, 2014).

A short description of data set [1]: Cytotoxicity against human Huh7.5 cells assessed as cell viability after 72 hrs by MTT assay. In kind it is cell-based, Huh-7.
Data set [2] deals with Hepatitis C virus. Briefly: Antiviral activity against Hepatitis C virus JFH-1 J6 genotype 2a infected in human Huh7.5 cells assessed as inhibition of viral RNA replication after 72 hrs by luciferase reporter gene assay. In kind it is functional, organism-based, Hepacivirus hominis. To be noted: subtype 2a JFH1 J6, Huh-7, 72 h.
Data set [3] is described as follows: Selectivity index, ratio of CC50 for human Huh7.5 cells to EC50 for Hepatitis C virus JFH-1 J6 genotype 2a infected in human Huh7.5 cells. In kind it is toxicity, cell-based, Huh-7. The note with it: read-out: Ratio CC50/EC50.
Data set [4] is described as follows: Cytotoxicity against human Huh7.5 cells assessed as cell viability at 10 uM after 72 hrs by MTT assay relative to control. In kind it is cell-based, Huh-7. The note with it: read-out: Activity. In a few lines:
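Rluc-J6/JFH1 RNA-transfected Huh7.5 cells screened at a single 10 µM for 72 h alongside DMSO, with clemizole as positive control. Renilla luciferase gave replication level and parallel MTT gave viability, each as percent of DMSO; ratio of viability to replication reported.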

Data set [5] relates to Hepatitis C virus. Put plainly: Antiviral activity against Hepatitis C virus JFH-1 J6 genotype 2a infected in human Huh7.5 cells assessed as viral RNA replication at 10 uM after 72 hrs by luciferase reporter gene assay relative to control. The note with it: subtype 2a JFH1 J6, Huh-7, 72 h.
Data set [6] can be described thus: Ratio of cytotoxicity against human Huh7.5 cells assessed as cell viability to antiviral activity against Hepatitis C virus JFH-1 J6 genotype 2a infected in human Huh7.5 cells assessed as inhibition of viral RNA replication. Type of data set: toxicity, cell-based, Huh-7.

Where only a bound is given, the exact number is not on record here.

Turning to `C/C(=C\c1c[nH]c2ccccc12)C(=O)O`, the CC50 at 72 h in data set [1] was more than 100 µM. Moreover, in the data set with Hepatitis C virus [2], the EC50 was more than 10 µM.

With `C/C(=C\c1c[nH]c2cc(C(C)C)ccc12)C(=O)Nc1ccc(C(C)(C)C)cc1`, in data set [1], the CC50 at 72 h turned out to be 24.8 µM. Also, the selectivity ratio in data set [3] came out at 17. Further, the EC50 in the data set with Hepatitis C virus [2] is 1.5 µM.

With `C/C(=C\c1c[nH]c2cc(C)ccc12)C(=O)Nc1ccc(C(C)(C)C)cc1`, the CC50 at 72 h in data set [1] was determined as 25.6 µM. For the same compound, the selectivity ratio in data set [3] amounted to 5.7. The concentration giving a half-maximal response (EC50) with Hepatitis C virus [2] was found to be 4.5 µM.

Turning to `C/C(=C\c1c[nH]c2ccc(C#N)cc12)C(=O)Nc1ccc(C(C)C)cc1`, the 50% cytotoxic concentration (CC50) at 72 h in data set [1] was 137 µM. The selectivity ratio in data set [3] came out at 3.6. Besides, the 50% effective concentration (EC50) in the data set with Hepatitis C virus [2] was 37.7 µM.

In the case of `C/C(=C\c1c[nH]c2ccc([N+](=O)[O-])cc12)C(=O)Nc1ccc(C(C)(C)C)cc1`, the CC50 at 72 h in data set [1] worked out at 23.1 µM. Also, the selectivity ratio in data set [3] turned out to be 3.7. The EC50 in the data set on Hepatitis C virus [2] was determined as 6.2 µM.

Take `COc1ccc2c(/C=C(\C)C(=O)Nc3ccc(C(C)(C)C)cc3)c[nH]c2c1`: in data set [1], the CC50 at 72 h was 30.7 µM. The selectivity ratio in data set [3] was found to be 3.5. Besides, the EC50 with Hepatitis C virus [2] is 8.8 µM.

As to `C/C(=C\c1c[nH]c2ccccc12)C(=O)NCCCn1ccnc1`, the CC50 at 72 h in data set [1] was more than 100 µM. Besides, the selectivity ratio in data set [3] is more than 3. The half-maximal effective concentration (EC50) in the data set on Hepatitis C virus [2] was 33.7 µM.

For `C/C(=C\c1c[nH]c2ccc(C)cc12)C(=O)Nc1ccc(C(C)(C)C)cc1`, the CC50 at 72 h in data set [1] was 28.1 µM. Moreover, the selectivity ratio in data set [3] turned out to be 4.2. Also, the EC50 in the data set with Hepatitis C virus [2] is 6.7 µM.

As to `CC(C)(C)c1ccc(NC(=O)/C=C/c2c[nH]c3ccccc23)cc1`, the viability at 72 h, 10 µM in data set [4] came to 60.1%. Further, in the data set with Hepatitis C virus [5], the Activity at 10 µM amounted to 2.1%. In data set [1], the CC50 at 72 h came to 10.1 µM. In addition, the selectivity ratio was determined as 28.6 in data set [6] and 5.2 in data set [3]. Moreover, the EC50 in the data set with Hepatitis C virus [2] is 1.9 µM.

On to `CCOC(=O)/C(C)=C/c1c[nH]c2ccccc12`, for which, in data set [1], the CC50 at 72 h was determined as 25.3 µM. Further, the selectivity ratio in data set [3] came out at 1.1. The EC50 in the data set with Hepatitis C virus [2] was 22.2 µM.

For the compound `CNC(=O)/C(C)=C/c1c[nH]c2ccccc12`, the CC50 at 72 h in data set [1] is more than 10 µM. In addition, the EC50 with Hepatitis C virus [2] is more than 10 µM.

`C/C(=C\c1c[nH]c2ccccc12)C(=O)Nc1ccc(C(C)(C)C)cc1`: in data set [1], the CC50 at 72 h is 17.3 µM. Also, the selectivity ratio in data set [3] worked out at 7.9. Also, the EC50 with Hepatitis C virus [2] came out at 2.2 µM.

Turning to `COc1ccc2[nH]cc(/C=C(\C)C(=O)Nc3ccc(C(C)(C)C)cc3)c2c1`, in data set [1], the CC50 at 72 h was 16.4 µM. Further, the selectivity ratio in data set [3] turned out to be 5.5. In addition, the EC50 with Hepatitis C virus [2] is 3 µM.

`C/C(=C\c1c[nH]c2ccc(C#N)cc12)C(=O)Nc1ccc(C)cc1`: the CC50 at 72 h in data set [1] is more than 100 µM. Besides, the EC50 with Hepatitis C virus [2] was more than 100 µM.

Take `C/C(=C\c1c[nH]c2ccccc12)C(=O)Nc1ccc(C(F)(F)F)cc1`: the CC50 at 72 h in data set [1] is 94.9 µM. Further, the selectivity ratio in data set [3] was found to be 2.2. Besides, the EC50 with Hepatitis C virus [2] came to 43.6 µM.

Take `C/C(=C\c1c[nH]c2ccccc12)C(=O)NCCN(C)C`: the 50% cytotoxic concentration (CC50) at 72 h in data set [1] is more than 100 µM. Moreover, the selectivity ratio in data set [3] is more than 1.6. In the data set on Hepatitis C virus [2], the EC50 was found to be 64.2 µM.

Take `C/C(=C\c1c[nH]c2cc(Br)ccc12)C(=O)Nc1ccc(C(C)(C)C)cc1`: in data set [1], the CC50 at 72 h amounted to 68.8 µM. Besides, in data set [3], the selectivity ratio was 5.3. In addition, the EC50 in the data set with Hepatitis C virus [2] was 13 µM.

On to `O=C(/C=C/c1c[nH]c2ccccc12)N1CCN(Cc2ccc(C(F)(F)F)cc2)CC1`, for which the viability at 72 h, 10 µM in data set [4] worked out at 81.7%. Moreover, in the data set with Hepatitis C virus [5], the Activity at 10 µM came out at 32.4%. Also, the CC50 at 72 h in data set [1] stood at 27.9 µM. Further, the selectivity ratio in data set [6] came to 2.5; in data set [3] it was 1.8. Also, the EC50 in the data set with Hepatitis C virus [2] came out at 15.6 µM.

As for `COc1ccc(CNC(=O)/C=C/c2c[nH]c3ccccc23)cc1OC`, the viability at 72 h, 10 µM in data set [4] is 92.2%. Besides, the Activity at 10 µM in the data set with Hepatitis C virus [5] worked out at 35.1%. In addition, in data set [1], the CC50 at 72 h was found to be 89.5 µM. In addition, the selectivity ratio in data set [6] was found to be 2.6; in data set [3] it was 6.9. Besides, in the data set on Hepatitis C virus [2], the EC50 was 12.9 µM.

For `CC(C)(C)c1ccc(NC(=O)CCc2c[nH]c3ccccc23)cc1`, in data set [1], the CC50 at 72 h came out at 13.6 µM. In data set [3], the selectivity ratio came out at 2.3. Moreover, in the data set with Hepatitis C virus [2], the EC50 amounted to 6.1 µM.

Take `C/C(=C\c1c[nH]c2ccccc12)C(N)=O`: in data set [1], the CC50 at 72 h was more than 10 µM. In the data set with Hepatitis C virus [2], the EC50 was more than 10 µM.

For the compound `COc1cccc2[nH]cc(/C=C(\C)C(=O)Nc3ccc(C(C)(C)C)cc3)c12`, in data set [1], the CC50 at 72 h stood at 34.1 µM. The selectivity ratio in data set [3] was determined as 1.9. Moreover, the EC50 in the data set with Hepatitis C virus [2] turned out to be 17.6 µM.

With `CCN(CC)C(=O)/C=C/c1c[nH]c2ccccc12`, the viability at 72 h, 10 µM in data set [4] is 93.8%. For the same compound, the Activity at 10 µM in the data set with Hepatitis C virus [5] is 72%. The CC50 at 72 h in data set [1] turned out to be 98.7 µM. For the same compound, the selectivity ratio in data set [6] was determined as 1.3; in data set [3], 1.6. In addition, the concentration for a half-maximal effect (EC50) in the data set with Hepatitis C virus [2] is 62.7 µM.

`CC(C)NC(=O)/C=C/c1c[nH]c2ccccc12`: the viability at 72 h, 10 µM in data set [4] was 106%. For the same compound, the Activity at 10 µM with Hepatitis C virus [5] amounted to 69%. Also, in data set [1], the CC50 at 72 h was more than 100 µM. Moreover, the selectivity ratio was 1.5 in data set [6] and more than 1.1 in data set [3]. In the data set with Hepatitis C virus [2], the EC50 is 93.8 µM.

On to `C/C(=C\c1c[nH]c2ccccc12)C(=O)NCc1ccco1`, for which the CC50 at 72 h in data set [1] came out at 39.1 µM. The selectivity ratio in data set [3] was 3.5. The EC50 in the data set with Hepatitis C virus [2] amounted to 11.3 µM.

In the case of `Clc1ccc(Cn2c(CN3CCCC3)nc3ccccc32)cc1` [CLEMIZOLE], the viability at 72 h, 10 µM in data set [4] is 102%. Moreover, the Activity at 10 µM in the data set on Hepatitis C virus [5] stood at 23.4%. Moreover, in data set [1], the CC50 at 72 h was 39.4 µM. Further, the selectivity ratio was found to be 4.3 in data set [6] and 4.9 in data set [3]. The EC50 with Hepatitis C virus [2] was 8 µM.
